The list is not random: actives were taken first. Their share in the collection is about 2.2%.
TCR CD3 inh – inhibitors of human TCR-CD3 interaction | TAMRA-labeled TCR probe fluorescence, biochemical | inhibition, % at 9.4 µM | 360,000 tested, 0.37% active | AID 651800;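 also: recombinant mutant TCR 2C K166C tagged with TAMRA read by polarization; 0% = receptor in buffer alone and 100% = receptor with positive control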
SIAE primary – blocks human sialic acid acetylesterase. SIAE FP-Rh probe binding, fluorescence polarization. AID 1053197. 370,000 tested, 0.69% active. Q9HAT2. inhibition, % at 9.66 µM;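 active = inhibition above a cutoff: mean of compounds within the control limits plus 3 SD of those, cut at about 17% in these data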;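 also: 0% = plate median of compound wells and 100% = probe without SIAE protein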
HTRA1 inh – blocks human HTRA1 serine peptidase. inhibition, % at 5.96 µM. Q92743. AID 504803. recombinant HTRA1, FP-rhodamine activity-based probe, fluorescence polarization. 340,000 tested, 0.5% active; in the data active = inhibition above about 36%;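 also: 0% = enzyme with DMSO and 100% = wells lacking enzyme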
Target sequence (Q92743 whole entry, looked up): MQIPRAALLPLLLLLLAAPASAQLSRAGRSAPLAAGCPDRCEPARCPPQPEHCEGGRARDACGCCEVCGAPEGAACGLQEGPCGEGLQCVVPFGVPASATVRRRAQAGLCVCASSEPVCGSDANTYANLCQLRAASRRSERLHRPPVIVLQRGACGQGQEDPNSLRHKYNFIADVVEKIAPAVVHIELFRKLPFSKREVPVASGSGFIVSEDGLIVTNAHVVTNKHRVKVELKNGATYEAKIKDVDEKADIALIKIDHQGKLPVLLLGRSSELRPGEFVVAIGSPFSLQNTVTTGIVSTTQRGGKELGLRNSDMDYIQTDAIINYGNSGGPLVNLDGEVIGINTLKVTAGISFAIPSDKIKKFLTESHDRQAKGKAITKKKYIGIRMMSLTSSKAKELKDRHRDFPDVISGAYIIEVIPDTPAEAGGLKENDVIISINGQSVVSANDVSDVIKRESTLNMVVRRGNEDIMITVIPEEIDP
TDP2 inh – blocks human TDP2 phosphodiesterase activity | AID 720702 | 370,000 tested, 0.34% active | inhibition, % at 12.8 µM | O95551 | recombinant TDP2, T5PNP hydrolysis, p-nitrophenol absorbance 415 nm;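 active = inhibition above the mean of all tested compounds plus 3 SD, set per campaign, cut at about 25% in these data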;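 also: 0% = DMSO with enzyme and 100% = buffer with substrate but no TDP2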
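Test system: Human TDP2 enzyme | Reagent: 5 mM T5PNP | Compound dosing: 12.8 µM single point, 1% DMSO | Incubation: Enzyme reaction with compound for 2 h at 37 °C | Technique: p-Nitrophenol epi absorbance | Read-out: % inhibition relative to enzyme-containing and enzyme-free wells | Benchmarks: High control without enzyme, low control DMSO plus TDP2 | Replicates: Singlicate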
LEDGF integ inh – blocks HIV-1 LEDGF/p75-dependent DNA integration; 370,000 tested, 0.64% active; TR-FRET IN-LEDGF/p75 DNA integration, Eu/Cy5; inhibition, % at 3.7 µM;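 active = inhibition above the screen-wide mean plus 3 SD, cut at about 13% in these data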;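 also: signal is the Cy5 over europium emission ratio at 671 and 618 nm; 0% = plate median of compound wells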
ABHD4 inh – inhibitors of mouse ABHD4; Q8VD66; purified mABHD4, FP-Rh probe fluorescence polarization; inhibition, % at 8.92 µM; 370,000 tested, 0.54% active; AID 720543;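 active = inhibition exceeding the mean over every tested compound plus 3 SD, cut at about 30% in these data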;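 also: 0% = plate median of compound wells and 100% = S159A mutant with DMSO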
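Test system: mouse ABHD4 enzyme, wild type. Reagent: FP-Rh fluorescent activity-based probe, added after compound pre-incubation. Timing: pre-incubation 45 min, probe exposure 60 min, at 25 °C. Technique: FP readout, ex 525 nm / em 598 nm. Benchmarks: high control S159A mutant with DMSO, low control median of compound wells.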
BSA TAMRA ctr – interferes with TAMRA-BSA probe, flagging TCR-CD3 hits; shares compounds with TCR CD3 inh; TAMRA-labeled BSA probe fluorescence counterscreen; inhibition, % at 9.4 µM; 1,200 tested, 10% active; in the data active = inhibition above about 23%;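 also: 0% = buffer low control and 100% = reference high control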
TCR-CD3 conf – confirmation of human TCR-CD3 interaction inhibitors | AID 652036 | shares compounds with TCR CD3 inh | TAMRA-labeled TCR probe fluorescence binding assay | inhibition, % at 9.4 µM | 1,200 tested, 48% active
* = called active by the depositor; . = no result shown. Rule as the data show it, unless noted: active = inhibition above about 19%; inactive = the rest.

SMILES	TCR CD3 inh	SIAE primary	HTRA1 inh	TDP2 inh	LEDGF integ inh	ABHD4 inh	BSA TAMRA ctr	TCR-CD3 conf
Cc1nn(-c2ccc(F)cc2)c2nc(N)c(C#N)c(-c3cccs3)c12	5	-9	-21	7	-1	-17	.	.
CC(=NNC(=O)CSc1nnc(-c2ccccc2)n1-c1ccccc1)c1ccc2ccccc2c1	.	2	.	-7	-1	-5	.	.
CCOc1cc(/C=N\NC(=O)c2ccc(NC(=O)C(C)(C)C)cc2)ccc1OC(=O)c1cccc(C)c1	62*	-32	-63	6	-1	-31	36*	82*
Cc1ccccc1NC(=O)NNC(=O)c1ccc2ccccc2c1O	43*	15	12	-9	-7	25	-8	33*
CCCOc1ccc2[nH]c(C(=O)N/N=C/c3cc(OC)c(OC)c(OC)c3)cc2c1	-8	15	-1	-16	-5	3	.	.
O=C(NNC(=O)c1ccccc1O)c1ccc(S(=O)(=O)Nc2ccccc2)cc1	29*	12	13	-3	-1	10	-19	9
COc1ccc(NC(=O)C[C@H]2C(=O)N(Cc3ccccc3)C[C@@H]2CSC)cc1	-6	3	3	15	0	-1	.	.
Cc1ccc(NC(=O)COC(=O)c2ccc([N+](=O)[O-])s2)c(C)c1	-5	-6	28	10	-1	4	.	.
O=C(CCCl)Nc1nc2c(s1)CCc1ccccc1-2	6	1	-5	2	-5	5	.	.
Cc1cc(C(=O)N/N=C/c2cc(Cl)cc([N+](=O)[O-])c2O)n[nH]1	28*	-4	13	-1	-7	19	-6	34*
Cc1cccc(C(=O)NNC(=O)c2ccco2)c1O	19*	13	-2	-1	-5	0	-5	12
CC12CCC(C(=O)N(CSC(=S)N/N=C\c3ccccc3O)C1=O)C2(C)C (configuration not stated)	32*	3	26	-8	1	20	-10	20*
Cc1cccn2c(=O)c3cc(C(N)=S)c(=N)n(CCCN4CCOCC4)c3nc12	22*	2	14	6	0	0	-6	9
COc1ccc(S[C@]2(C(=O)N3CCOCC3)CC(=O)N(c3ccc(C#N)cc3)[C@@H]2c2ccc(OC)cc2)cc1	.	-1	.	0	-3	-3	.	.
CON(Cc1ccccc1)S(=O)(=O)c1ccccc1Br	0	2	.	-13	4	-9	.	.
COc1cc(O)c(/C=N/NC(=O)c2ccncc2)c(OC)c1[N+](=O)[O-]	19*	2	10	-6	-1	14	0	31*
CCOc1ccc(NS(=O)(=O)c2ccc(C(=O)NNC(=O)c3ccccc3O)cc2)cc1	23*	9	22	-12	-9	-1	-9	23*
Cc1cc(/C=N/NC(N)=S)c(O)c(/C=N/NC(N)=S)c1	25*	13	24	-1	-1	15	1	15
Cc1cc(C)c2c(N)c(C(=O)NN)sc2n1	38*	13	28	14	1	14	-8	29*
O=C(N/N=C/c1cccc([N+](=O)[O-])c1)c1ccc(COc2ccccc2-c2ccccc2)cc1	50*	-19	-27	10	1	-7	21	50*
NC(=O)CCC1NC(=S)N(Cc2ccccc2)C1=O (configuration not stated)	34*	3	-1	-9	-5	1	13	45*
O=C(NCC(=O)N(CC1CCCO1)C(C(=O)NC1CCCCC1)c1ccccc1)c1cccs1 (configuration not stated)	29*	6	-6	5	0	-4	4	2
C/C(=C\C(=O)c1ccc(Br)cc1)NNC(=O)c1ccc(O)cc1	35*	1	31	-20	-1	-19	-12	27*
CC1CCN(Cc2c(O)ccc3c2O/C(=C\c2ccco2)C3=O)CC1	.	.	16	.	.	.	.	.
COc1cc(C2CC(=O)N3CN(c4ccccc4C)CSC3=C2C#N)cc(OC)c1OC (configuration not stated)	0	-8	.	-8	5	8	.	.
SMILES	TCR CD3 inh	SIAE primary	HTRA1 inh	TDP2 inh	LEDGF integ inh	ABHD4 inh	BSA TAMRA ctr	TCR-CD3 conf
COC(=O)[C@@]1(Cc2ccc(OC)cc2)[C@H]2c3cc(C(=O)N4CCCC4)n(Cc4ccc(C)o4)c3C[C@H]2CN1C(=O)c1ccccc1	60*	-2	.	-13	2	3	0	-3
CC(=O)c1nc(N2C(=O)CC(Cc3ccc(C)cc3)C2=O)sc1C (configuration not stated)	56*	-3	-3	-5	-4	-3	-2	4
C[C@@H]1ON(C)[C@H]2C[C@H]3c4cc(-c5cccc(Cl)c5)ccc4CCN3C[C@@H]12	8	-7	.	3	3	3	.	.
Cc1c(C(=O)N/N=C/c2ccccc2Cl)[nH][nH]c1=O	.	7	.	1	-1	2	.	.
COCCCNC(=S)N/N=C/c1ccc(O)cc1O	20*	13	.	1	-3	2	-16	-5
O=S1(=O)c2ccc(Br)cc2OC[C@H](Cc2ccccc2)N1Cc1cn(CCC2OCCO2)nn1	.	0	.	-4	-2	3	.	.
C=CCn1c(O)c(N=NC(=O)CNC(=O)/C=C/c2ccc(OC)cc2)c2ccccc21	9	-5	-15	-13	4	-2	.	.
COc1cccc(OC)c1C(=O)NC(=S)Nc1cc(-c2nc3ccccc3[nH]2)ccc1Cl	60*	-155	-98	-6	-1	-107	19	18
CC(=O)Oc1ccc2occ(/C=N/c3cc(=O)[nH]c(=S)[nH]3)c(=O)c2c1	19*	-3	-8	6	5	12	-7	13
CC(Sc1nc(N2CCOCC2)c2c(c1C#N)CC(C)(C)OC2)C(=O)O (configuration not stated)	-1	7	7	-13	8	1	.	.
CCCNC(=O)c1ccc(N2CCC3(CC2)CC(c2cccc(Br)c2)=NO3)c(NC(=O)c2ccc(Br)cc2)c1	2	-13	-36	5	-1	-14	.	.

High-throughput results as filed in PubChem BioAssay.
